Data reported in ChEMBL document CHEMBL1136807, “CC-1065 analogues bearing different DNA-binding subunits: synthesis, antitumor activity, and preliminary toxicity study” (J Med Chem, 2003).

Key:
Mus musculus [1] = assay: Number of mice bearing L1210 leukemia that survived after 30 days, after administration of 45 µg/kg compound
Mus musculus [2] = assay: Increase in life span of mice bearing L1210 leukemia after administration of 100 […] compound; type: functional
Summary of the method: (§1)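 In vivo antitumor test in mice bearing L1210 leukemia, read out as increase in life span (ILS). Body weight was monitored. The optimal dose was defined as the dose giving the best antitumor efficacy with body weight loss ≤15%.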

Mus musculus [3] = assay: Number of mice surviving on day 180 treated with 100 […] compound; 8/8; type: functional, organism-based
Mus musculus [4] = assay: Increase in life span of mice bearing L1210 leukemia after administration of 67 […] compound; type: functional
Summary of the method: as §1

Mus musculus [5] = assay: Weight change in mice bearing L1210 leukemia after administration of 100 […] compound; type: functional
Mus musculus [6] = assay: Weight change in mice bearing L1210 leukemia after administration of 67 […] compound; type: functional
L1210 = assay: Compound was tested in vitro against L1210 leukemia cells; type: functional, cell-based; details: Mus musculus
Summary of the method: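 L1210 murine leukemia cells exposed to drug for 48 h; IC50 reported in nM.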

Mus musculus [7] = assay: Days until first mouse died treated with 100 […] compound; no death; type: functional, organism-based
Mus musculus [8] = assay: Number of mice bearing L1210 leukemia that survived after 30 days, after administration of 67 […] compound; type: functional
Summary of the method: as §1

Mus musculus [9] = assay: Number of mice bearing L1210 leukemia that survived after 30 days, after administration of 100 […] compound; type: functional
Summary of the method: as §1

Mus musculus [10] = assay: Weight change in mice bearing L1210 leukemia after administration of 45 […] compound; type: functional
Mus musculus [11] = assay: Increase in life span of mice bearing L1210 leukemia after administration of 45 […] compound; type: functional
Summary of the method: as §1

Mus musculus [12] = assay: Number of mice surviving on day 180 treated with 100 […] compound; 5/8; type: functional, organism-based
Mus musculus [13] = assay: Days until first mouse died treated with 100 […] compound; type: functional
Summary of the method: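 Delayed-toxicity study in non-tumor-bearing BDF1 mice: single ip dose given on day 0, then animals observed for up to 180 days. Recorded the day the first mouse died and the number of mice alive on day 180, with 6–8 mice per group.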

Mus musculus [14] = assay: Increase in life span of mice bearing L1210 leukemia after administration of 498 […] compound; type: functional
Summary of the method: as §1

Mus musculus [15] = assay: Weight change in mice bearing L1210 leukemia after administration of 620 […] compound; type: functional
Mus musculus [16] = assay: Weight change in mice bearing L1210 leukemia after administration of 498 […] compound; type: functional
Mus musculus [17] = assay: Number of mice bearing L1210 leukemia that survived after 30 days, after administration of 298 […] compound; type: functional
Summary of the method: as §1

Mus musculus [18] = assay: Increase in life span of mice bearing L1210 leukemia after administration of 620 […] compound; type: functional
Summary of the method: as §1

Mus musculus [19] = assay: Number of mice bearing L1210 leukemia that survived after 30 days, after administration of 498 µg/kg compound
Mus musculus [20] = assay: Number of mice bearing L1210 leukemia that survived after 30 days, after administration of 620 […] compound; type: functional
Summary of the method: as §1

Mus musculus [21] = assay: Weight change in mice bearing L1210 leukemia after administration of 298 […] compound; type: functional
Mus musculus [22] = assay: Increase in life span of mice bearing L1210 leukemia after administration of 298 […] compound; type: functional
Summary of the method: as §1

Mus musculus [23] = assay: Weight change in mice bearing L1210 leukemia after administration of 30 […] compound; type: functional
Mus musculus [24] = assay: Number of mice bearing L1210 leukemia that survived after 30 days, after administration of 30 ug/kg compound
Mus musculus [25] = assay: Increase in life span of mice bearing L1210 leukemia after administration of 30 […] compound; type: functional
Summary of the method: as §1

Mus musculus [26] = assay: Number of mice surviving on day 180 treated with 100 […] compound; 7/7; type: functional, organism-based

Row | Compound | Survivors (Mus musculus [1]) | ILS at 100 mg/kg (Mus musculus [2]) | No. of mice (Mus musculus [3]) | ILS at 67 mg/kg (Mus musculus [4]) | Weight change (Mus musculus [5]) | Weight change (Mus musculus [6]) | IC50 (L1210) | Days (Mus musculus [7]) | Survivors (Mus musculus [8]) | Survivors (Mus musculus [9]) | Weight change (Mus musculus [10]) | ILS at 45 mg/kg (Mus musculus [11]) | other results
1 | O=C(Nc1ccc2[nH]c(C(=O)N3CC(CCl)c4c3cc(O)c3ccccc43)cc2c1)c1cc2cc([N+](=O)[O-])ccc2o1 (racemic) | 0 | 173% | Mice surviving 8/8 | 147% | -5% | -2% | 0.44 nM | No death | 0 | 0 | 2% | 120% | –
2 | COc1ccc2[nH]c(C(=O)Nc3ccc4[nH]c(C(=O)N5CC(CCl)c6c5cc(O)c5ccccc65)cc4c3)cc2c1 (racemic) | 0 | 53% | – | 93% | -15% | 3% | 5.7 nM | – | 0 | 0 | 2% | 93% | No. of mice (Mus musculus [12]): Mice surviving 5/8; Days (Mus musculus [13]): 35
3 | O=C(Nc1ccc2[nH]c(/C=C/C(=O)N3CC(CCl)c4c3cc(O)c3ccccc43)cc2c1)c1cc2ccccc2[nH]1 (racemic) | – | – | Mice surviving 8/8 | – | – | – | 1 nM | No death | – | – | – | – | ILS at 498 mg/kg (Mus musculus [14]): 231%; Weight change (Mus musculus [15]): -13%; Weight change (Mus musculus [16]): 0%; Survivors (Mus musculus [17]): 0; ILS at 620 mg/kg (Mus musculus [18]): 147%; Survivors (Mus musculus [19]): 1; Survivors (Mus musculus [20]): 0; Weight change (Mus musculus [21]): 0%; ILS at 298 mg/kg (Mus musculus [22]): 157%
4 | CC(=O)Nc1ccc2[nH]c(C(=O)Nc3ccc4[nH]c(C(=O)N5CC(CCl)c6c5cc(O)c5ccccc65)cc4c3)cc2c1 (racemic) | – | – | – | – | – | – | 2.5 nM | – | – | – | – | – | –
5 | O=C(Nc1ccc2[nH]c(C(=O)N3CC(CCl)c4c3cc(O)c3ccccc43)cc2c1)c1cc2cc(F)ccc2o1 (racemic) | 0 | – | – | 147% | – | 0% | 0.85 nM | No death | 0 | – | 5% | 107% | Weight change (Mus musculus [23]): 5%; Survivors (Mus musculus [24]): 0; ILS at 30 mg/kg (Mus musculus [25]): 67%; No. of mice (Mus musculus [26]): Mice surviving 7/7
6 | COc1cccc2c1C(=O)c1c(O)c3c(c(O)c1C2=O)C[C@@](O)(C(=O)CO)C[C@@H]3O[C@H]1C[C@H](N)[C@H](O)[C@H](C)O1 [DOXORUBICIN] | – | – | – | – | – | – | 179 nM | – | – | – | – | – | –
